Assay results from ChEMBL document CHEMBL1781959, “Synthesis and in vitro antitumor activity of substituted quinazoline and quinoxaline derivatives: search for anticancer agent” (Eur J Med Chem, 2011).

Columns and labels:
SR = test: Growth inhibition of human SR cells after 48 hrs by SRB assay; type: functional
How it was run: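 Leukemia suspension line in the NCI-60 screen, grown in RPMI 1640 with 5% FBS and 2 mM L-glutamine and preincubated for 24 h. Exposure was either a single 10^-5 M dose or five doses from 0.01 to 100 μM, for 48 h at 37 °C. Settled cells were fixed with 80% TCA (16% final), stained with SRB, and read at 515 nm. GI50 was derived from % growth against time-zero and untreated controls.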

SK-OV-3 = test: Cytotoxicity against human SKOV3 cells after 48 hrs by SRB assay; type: cell-based; conditions: sk-ov-3, 48 h
How it was run: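 NCI-60 five-dose screen in RPMI 1640 with 5% FBS and 2 mM L-glutamine; 5000–40,000 cells/well, 24 h pre-incubation. DMSO stocks diluted to 0.01, 0.1, 1, 10 and 100 μM final; 48 h at 37 °C, 5% CO2. Fixed with TCA (10% final adherent, 16% suspension), stained with 0.4% SRB, A515. GI50, TGI and LC50 taken from time-zero, control and test absorbances.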

O=c1c2ccccc2nc(-c2ccco2)n1/N=C/c1ccccc1Cl
> 100 µM: GI50 (SR) | TGI (SR) | LC50 (SK-OV-3)
